Assay results from ChEMBL document CHEMBL1139013, “Synthesis and biological evaluation of novel 9-substituted-8-hydroxyadenine derivatives as potent interferon inducers” (J Med Chem, 2006).

How the values were obtained:
[1] = system: Splenocyte; experiment: Induction of IFN in C3H/HeJ mouse splenocytes at 100 nM; format: functional
In short: (§1)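 Mouse splenocytes are suspended at 2 × 10⁶ cells/mL in MEM with 5% fetal calf serum, penicillin and streptomycin. They are mixed 1:1 with compound (DMSO stock diluted 500-fold in medium) and cultured 18 h at 37 °C in 5% CO₂. Supernatants are filter-sterilized and stored at -80 °C. IFN (IU/mL) is measured by L929/vesicular stomatitis virus bioassay.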

[2] = system: Splenocyte; experiment: Induction of IFN in C3H/HeJ mouse splenocytes at 30 nM; format: functional; in short: as §1
[3] = system: Mus musculus; experiment: Induction of IFN in BALB/c mice at 0.1 mg/kg, po; format: functional
[4] = system: Mus musculus; experiment: Induction of IFN in BALB/c mice at 0.3 mg/kg, po; format: functional
[5] = system: Splenocyte; experiment: Induction of IFN in C3H/HeJ mouse splenocytes at 3 nM; format: functional; in short: as §1
[6] = system: Splenocyte; experiment: Induction of IFN in C3H/HeJ mouse splenocytes at 10 nM; format: functional; in short: as §1
[7] = system: Splenocyte; experiment: Induction of IFN in C3H/HeJ mouse splenocytes at 1 nM; format: functional; in short: as §1
[8] = Cmax in ferret at 3 mg/kg, po; format: ADME, organism-based, Mustela putorius furo; parameters: dose 3 mg/kg, route oral; settings: in vivo
In short: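 Male ferrets, 4 months old, dosed orally with compound suspended in 0.5% sodium carboxymethyl cellulose. Blood (0.5 mL) drawn from jugular vein; serum separated at 1630g, 10 min, 4 °C, stored at -20 °C. Compound concentration measured by HPLC; maximum concentration reported in ng/mL.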

[9] = system: Mustela putorius furo; experiment: Emetic activities in ferret at 0.3 mg/kg, po; format: organism-based; parameters: dose 0.3 mg/kg, route oral; settings: in vivo
In short: (§2)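 Oral dosing of male ferrets (4 months old) with compound in 0.5% sodium carboxymethyl cellulose vehicle; doses 0.3-30 mg/kg, 5 animals per group. Animals housed singly, video-recorded continuously for 6 h. Tapes scored afterwards for presence or absence of vomiting; reported as number vomiting per group.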

[10] = system: Mustela putorius furo; experiment: Emetic activities in ferret at 3 mg/kg, po; format: organism-based; parameters: dose 3 mg/kg, route oral; settings: in vivo; in short: as §2
[11] = system: Cynomolgus monkey; experiment: Induction of IFN in cynomolgus monkey at 1 mg/kg, po; format: functional, Macaca fascicularis
[12] = system: Cynomolgus monkey; experiment: Induction of IFN in cynomolgus monkey at 0.1 mg/kg, po; format: functional, Macaca fascicularis
[13] = system: Cynomolgus monkey; experiment: Induction of IFN in cynomolgus monkey at 0.3 mg/kg, po; format: functional, Macaca fascicularis

Row | Structure (SMILES) | Activity [1] [IU/ml] | Activity [2] [IU/ml] | Activity [3] [IU/ml] | Activity [4] [IU/ml] | Activity [5] [IU/ml] | Activity [6] [IU/ml] | further results
1 | CCCCNc1nc(N)c2nc(O)n(Cc3ccccc3)c2n1 | 3.4 | <0.5 | 113 | 465 | – | – | –
2 | CCCCNc1nc(N)c2nc(O)n(Cc3cccnc3C)c2n1 | 3 | 8.3 | – | – | <0.5 | 12.8 | –
3 | CCCCNc1nc(N)c2nc(O)n(Cc3ccc([N+](=O)[O-])cc3)c2n1 | 2 | 4.5 | 61 | 444 | <0.5 | 11.6 | –
4 | CCCCNc1nc(N)c2nc(O)n(Cc3ccc(OCc4ccccc4)cc3)c2n1 | 10.6 | <0.5 | – | – | – | – | –
5 | CCCCNc1nc(N)c2nc(O)n(CC3CCCCC3)c2n1 | 3.7 | 1.7 | – | – | – | <0.5 | –
6 | CCCCNc1nc(N)c2nc(O)n(Cc3ccc(CCCC)cc3)c2n1 | 11 | <0.5 | – | <5 | – | – | –
7 | Nc1nc(NCc2ccncc2)nc2c1nc(O)n2Cc1ccc(F)cc1 | 5.2 | – | 19 | 492 | <0.5 | 11.1 | –
8 | CCCCNc1nc(N)c2nc(O)n(Cc3cccc(Cl)c3)c2n1 | 4.4 | 2.8 | – | – | – | <0.5 | –
9 | COCCNc1nc(N)c2nc(O)n(Cc3ccc(F)cc3)c2n1 | 8.3 | 4.8 | 54 | 521 | – | <0.5 | –
10 | CCCCNc1nc(N)c2nc(O)n(CCc3ccccc3)c2n1 | <0.5 | – | – | – | – | – | –
11 | CCCCNc1nc(N)c2nc(O)n(Cc3ccccc3Cl)c2n1 | 4.5 | 2 | – | – | – | <0.5 | –
12 | CCCCNc1nc(N)c2nc(O)n(Cc3ccccn3)c2n1 | 9.1 | 7.4 | – | <5 | – | <0.5 | –
13 | CCCCNc1nc(N)c2nc(O)n(CC(C)C)c2n1 | 4.1 | <0.5 | – | – | – | – | –
14 | CCCCNc1nc(N)c2nc(O)n(Cc3ccc(C)nc3Cl)c2n1 | 3.4 | – | <5 | – | <0.5 | 8.4 | –
15 | CCCCNc1nc(N)c2nc(O)n(CC(C)(C)O)c2n1 | 0.6 | <0.5 | – | <5 | – | – | –
16 | CCCCNc1nc(N)c2nc(O)n(Cc3ccc(C(F)(F)F)cc3)c2n1 | 15.2 | 10.7 | 8 | 276 | <0.5 | 2.9 | –
17 | CCCCNc1nc(N)c2nc(O)n(Cc3cccc4ccccc34)c2n1 | 15.4 | 34 | <5 | 39 | <0.5 | 2.2 | –
18 | CCCCNc1nc(N)c2nc(O)n(Cc3ccc(N(C)C)nc3)c2n1 | 2.7 | 5.1 | <5 | – | 4.9 | 9.4 | Activity [7]: <0.5 IU/ml
19 | CCCCNc1nc(N)c2nc(O)n(Cc3ccc4ccccc4c3)c2n1 | 17.4 | 7.1 | – | <5 | – | <0.5 | –
20 | CCCCNc1nc(N)c2nc(O)n(Cc3ccc(Cl)c(Cl)c3)c2n1 | 10 | – | <5 | 136 | <0.5 | 0.8 | –
21 | CCCCNc1nc(N)c2nc(O)n(Cc3ccc(F)c(F)c3)c2n1 | 7.1 | 14.7 | 35 | 338 | <0.5 | 6.4 | –
22 | CCCCNc1nc(N)c2nc(O)n(Cc3ccc(F)cc3)c2n1 | 4.2 | – | 139 | 313 | <0.5 | 12.8 | –

Row | Structure (SMILES) | Activity [1] [IU/ml] | Activity [2] [IU/ml] | Activity [3] [IU/ml] | Activity [4] [IU/ml] | Activity [5] [IU/ml] | Activity [6] [IU/ml] | further results
23 | CCCCNc1nc(N)c2nc(O)n(Cc3ccc(O)cc3)c2n1 | 3.1 | – | – | 20 | <0.5 | 12.4 | –
24 | CCCCNc1nc(N)c2nc(O)n(Cc3cncc(C)c3)c2n1 | 4.6 | 2.1 | – | – | 1.9 | 2.4 | Activity [7]: <0.5 IU/ml
25 | COCCNc1nc(N)c2nc(O)n(Cc3ccccc3)c2n1 | 7.1 | <0.5 | 44 | 639 | – | – | –
26 | CCCCNc1nc(N)c2nc(O)n(Cc3cnccc3Cl)c2n1 | 4.2 | <0.5 | – | – | – | – | –
27 | Nc1nc(NCc2ccncc2)nc2c1nc(O)n2Cc1ccccc1 | 9.1 | 3.9 | <5 | 73 | <0.5 | 2.2 | –
28 | CCCCNc1nc(N)c2nc(O)n(Cc3ccncc3)c2n1 | 4.3 | 11.9 | 21 | – | <0.5 | 4.2 | –
29 | CCCCNc1nc(N)c2nc(O)n(Cc3cnccn3)c2n1 | 4.2 | 2.9 | – | – | – | <0.5 | –
30 | CCCCNc1nc(N)c2nc(O)n(Cc3ccc(-c4ccccc4)cc3)c2n1 | 3.4 | 0.5 | – | – | – | – | –
31 | Nc1nc(NCc2ccccc2)nc2c1nc(O)n2Cc1ccccc1 | 80.4 | – | 203 | 398 | <0.5 | 44.4 | –
32 | CCCCNc1nc(N)c2nc(O)n(Cc3cccc(C)c3)c2n1 | 5.5 | 3 | – | – | – | <0.5 | –
33 | CCCCNc1nc(N)c2nc(O)n(Cc3cccnc3Cl)c2n1 | 5 | 16.3 | <5 | 94 | <0.5 | 3.7 | –
34 | CCCCNc1nc(N)c2nc(O)n(Cc3ccc(C(C)(C)C)cc3)c2n1 | 13 | 4.4 | – | <5 | – | <0.5 | –
35 | CCCCNc1nc(N)c2nc(O)n(Cc3ccccc3C)c2n1 | 3.6 | 3 | – | – | – | <0.5 | –
36 | CCCCNc1nc(N)c2nc(O)n(Cc3ccc(Cl)s3)c2n1 | 7.2 | 11.3 | 34 | 484 | <0.5 | 8.9 | –
37 | CCCCNc1nc(N)c2nc(O)n(Cc3ccc(Cl)nc3Cl)c2n1 | 5.7 | 14.6 | 42 | – | – | <0.5 | –
38 | CCCCNc1nc(N)c2nc(O)n(Cc3cccnc3)c2n1 | 8.1 | 16.6 | 76 | 327 | 1.6 | 32.5 | Activity [7]: <0.5 IU/ml
39 | Nc1nc(NCc2ccccc2)nc2c1nc(O)n2Cc1ccc(F)cc1 | 4.5 | <0.5 | – | <5 | – | – | –
40 | CCCCNc1nc(N)c2nc(O)n(Cc3ccc(C)cc3)c2n1 | 2 | 6.2 | 28 | 356 | <0.5 | 9.2 | –
41 | CCCCNc1nc(N)c2nc(O)n(Cc3ccc(Cl)cc3)c2n1 | 7.4 | 8.2 | 7 | 219 | <0.5 | 8.5 | –
42 | CCCCNc1nc(N)c2nc(O)n(Cc3ccc(OC)cc3)c2n1 | 2 | 4.7 | 73 | 933 | <0.5 | 6.5 | –
43 | CCOCc1nc2c(N)nc3ccccc3c2n1CC(C)(C)O [RESIQUIMOD] | 4 | 7 | 1176 | 1714 | 2.8 | 11 | Cmax [8]: 1180 ng/mL; Activity [9]: Active; Activity [10]: Active; Activity [11]: 44037 IU/ml; Activity [7]: <0.5 IU/ml; Activity [12]: 7 IU/ml; Activity [13]: 13 IU/ml
